Results taken from article PMC5538152 (Pharmacognosy Magazine, 2017).

Legend:
[1] = test system: DLD-1 colon carcinoma cell line; conditions: read-out: IC50 against DLD-1; cited from earlier work
HT29 cells [2] = assay: Cell cycle analysis; type: cell-based, human; conditions: 72 h; for Percentage of cells in G2-M phase (Dip G2): untreated 7.70%; for Percentage of cells in G0-G1 phase (Dip G1): untreated 65.54%
caspase 9 in HT29 cells = assay: Active caspase 9 by flow cytometry; type: cell-based, human; conditions: 72 h of treatment
Summary of the method: (§1)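 HT29 cells were seeded at 1 × 10^5 cells/ml overnight, then exposed to test compound at 8, 14 or 28 μM for 72 h (37°C, 5% CO2), with untreated cells in 0.5% DMSO as control. Harvested, PBS-washed cells were labelled 45 min at 37°C with FITC-IETD-FMK (caspase 8) or FITC-LEHD-FMK (caspase 9), then washed and read by flow cytometry in FL1. Means ± SD, ≥3 independent experiments.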

HT29 cells [3] = assay: Nuclear morphology by Hoechst 33342/propidium iodide staining; type: cell-based, human; conditions: 8 μM, 48 h
Summary of the method: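 Overnight cultures (1 × 10^5 cells/ml) were given test compound at 8, 14 or 28 μM or 0.5% DMSO for 48 h at 37°C, 5% CO2. Cells were harvested, washed in cold PBS and incubated with Hoechst 33342 (10 μg/ml) for 7 min at 37°C. PI (2.5 μg/ml) was then added for 15 min in the dark at room temperature. Cells were dried on slides and nuclei examined by fluorescence microscopy at ×630.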

[4] = test system: CCD-18Co normal human colon fibroblast cell line; assay: In vitro cytotoxicity assay; type: cell-based; conditions: 72 h
caspase 8 in HT29 cells = assay: Active caspase 8 by flow cytometry; type: cell-based, human; conditions: 72 h of treatment
Summary of the method: as §1

HT29 cells [5] = assay: Cell morphology by phase contrast microscopy; type: cell-based, human; conditions: 8, 14, 28 μM; dose- and time-dependent
[6] = test system: HeLa cervical carcinoma cell line; conditions: read-out: IC50 against HeLa; cited from earlier work
caspase 8 and caspase 9 = conditions: cited from earlier work

For C=CC(C)(C)c1cc2cc3c(cc2oc1=O)OC(C(C)(C)OC(C)=O)C3 (stereo not shown) [Rutamarin (8), rutamarin], the IC50 [1] is given as 37.5 µM, the “Percentage of cells in G2-M phase (Dip G2)” value (“Percentage … (Dip G2)” below) (HT29 cells [2]; 8 μM) is given as 12.05% and the “Percentage of cells in G0-G1 phase (Dip G1)” value (shortened to “Percentage of cells … (Dip G1)”) (HT29 cells [2]; 8 μM) is given as 75.26%. The “Percentage … (Dip G2)” value (HT29 cells [2]; 14 μM) was 12.60%, the “Percentage of cells … (Dip G1)” value (HT29 cells [2]; 14 μM) was 76.20% and the “Percentage … (Dip G2)” value (HT29 cells [2]; 28 μM) was 15.24%. For the same compound, the “Percentage of cells … (Dip G1)” value (HT29 cells [2]; 28 μM) was 76.58%, the “Caspase 9 activation relative to untreated cells” value (caspase 9 in HT29 cells) was 4 fold and the “Nuclear morphology” value (HT29 cells [3]) was “chromatin condensation”. The “Toxicity to normal colon cells (words)” value ([4]; listed as Rutamarin) was “not toxic to CCD-18Co cells”, the “Toxicity to normal colon cells (words)” value ([4]; listed as rutamarin) was “exerted no damage against the normal cells” and the IC50 ([4]; Homo sapiens, CCD-18Co, read-out: IC50 (μM), CCD-18Co, 72 h of incubation, SRB) was ≥ 100 µM. The “Caspase 8 activation relative to untreated cells” value (caspase 8 in HT29 cells) was 15 fold, the “Cellular morphological changes” value (HT29 cells [5]) was “apoptotic bodies, cell shrinkage, detachment, and rounding were observed” and the IC50 [6] was 50.7 µM.

In the case of CCCC(=O)c1c(O)c(C/C=C(\C)CCC=C(C)C)c(O)c2c([C@@H](O)CC)cc(=O)oc12 [kayeassamin A], the “Caspase activation” value (caspase 8 and caspase 9) is given as “activate caspase 8 more than caspase 9”.
